Assay results from ChEMBL document CHEMBL4689842, “EUbOPEN Chemogenomics Library wave 1” (2021).

Tests used:
Type in all cases: toxicity, cell-based
[1] = system: U2OS; test: Multiplex assay against U2OS; conditions: human
Method in brief: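 Four dyes were applied at seeding to live cells: Hoechst33342, BioTracker Green Microtubule Cytoskeleton Dye, MitoTracker Red and Annexin V Alexa Fluor 680. Imaging after compound addition used a CQ1 microscope at 37°C and 5% CO2. CellPathfinder machine-learning gating then sorted cells into Hoechst high-intensity objects or normal cells, normal cells into healthy, pyknosed or fragmented nuclei, and pyknosed cells into mitotic or apoptotic, with tubulin, mitochondrial-mass and membrane-permeability phenotypes given as per cents of healthy-nucleus cells.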

[2] = system: U2OS; test: Incucyte cell viability with U2OS; conditions: human, 10 µM, compound concentration 10 uM; note: filed as whole numbers so only -1 and 0 and 1 occur
[3] = system: HEK-293T; test: Incucyte cell viability with HEK293T; conditions: human, 10 µM, compound concentration 10 uM; note: filed as whole numbers so only -1 and 0 and 1 occur
[4] = 12 h, 1 µM, compound concentration 1 uM, replicate 1
[5] = 12 h, 1 µM, compound concentration 1 uM, replicate 2
[6] = 12 h, 10 µM, compound concentration 10 uM, replicate 1
[7] = 12 h, 10 µM, compound concentration 10 uM, replicate 2
[8] = 24 h, 1 µM, compound concentration 1 uM, replicate 1
[9] = 24 h, 1 µM, compound concentration 1 uM, replicate 2
[10] = 24 h, 10 µM, compound concentration 10 uM, replicate 1
[11] = 24 h, 10 µM, compound concentration 10 uM, replicate 2
[12] = 6 h, replicate number 1, timepoint 6 hours
[13] = 12 h, replicate number 1, timepoint 12 hours
[14] = 18 h, replicate number 1, timepoint 18 hours
[15] = 24 h, replicate number 1, timepoint 24 hours

In the case of `CC[C@H](Nc1ncnc2[nH]cnc12)c1nc2cccc(F)c2c(=O)n1-c1ccccc1` [IDELALISIB], the “Population Apoptotic (%)” value [1, 4] is reported as 46%, the “Population Fragmented Nuclei (%)” value [1, 4] is reported as 1% and the “Population Healthy Nuclei (%)” value [1, 4] is reported as 88%. For the same molecule, the “Population Hoechst High Intensity Objects (%)” value [1, 4] was 3%, the “Population Membrane Permeable-Phenotype (%)” value [1, 4] was 47% and the “Population Mitochondria Different-Phenotype (%)” value [1, 4] was 10%. The “Population Mitotic Cells (%)” value [1, 4] was 53%, the “Population Normal (%)” value [1, 4] was 96% and the “Population Pyknosed Nuclei (%)” value [1, 4] was 9%. For the same molecule, the “Population Tubulin-Different-Phenotype (%)” value [1, 4] was 34%, the “Total Cell Count” value [1, 4] was 162 and the “Population Apoptotic (%)” value [1, 5] was 14%. For the same molecule, the “Population Fragmented Nuclei (%)” value [1, 5] was 10%, the “Population Healthy Nuclei (%)” value [1, 5] was 84% and the “Population Hoechst High Intensity Objects (%)” value [1, 5] was 9%. The “Population Membrane Permeable-Phenotype (%)” value [1, 5] was 45%, the “Population Mitochondria Different-Phenotype (%)” value [1, 5] was 8% and the “Population Mitotic Cells (%)” value [1, 5] was 85%. For the same molecule, the “Population Normal (%)” value [1, 5] was 90%, the “Population Pyknosed Nuclei (%)” value [1, 5] was 5% and the “Population Tubulin-Different-Phenotype (%)” value [1, 5] was 27%. For the same molecule, the “Total Cell Count” value [1, 5] was 132, the “Population Apoptotic (%)” value [1, 6] was 0% and the “Population Fragmented Nuclei (%)” value [1, 6] was 5%. For the same molecule, the “Population Healthy Nuclei (%)” value [1, 6] was 86%, the “Population Hoechst High Intensity Objects (%)” value [1, 6] was 11% and the “Population Membrane Permeable-Phenotype (%)” value [1, 6] was 4%. The “Population Mitochondria Different-Phenotype (%)” value [1, 6] was 18%, the “Population Mitotic Cells (%)” value [1, 6] was 100% and the “Population Normal (%)” value [1, 6] was 88%. The “Population Pyknosed Nuclei (%)” value [1, 6] was 7%, the “Population Tubulin-Different-Phenotype (%)” value [1, 6] was 90% and the “Total Cell Count” value [1, 6] was 180. The “Population Fragmented Nuclei (%)” value [1, 7] was 8%, the “Population Healthy Nuclei (%)” value [1, 7] was 88% and the “Population Hoechst High Intensity Objects (%)” value [1, 7] was 16%. The “Population Mitochondria Different-Phenotype (%)” value [1, 7] was 28%, the “Population Normal (%)” value [1, 7] was 83% and the “Population Pyknosed Nuclei (%)” value [1, 7] was 2%. For the same molecule, the “Population Tubulin-Different-Phenotype (%)” value [1, 7] was 15%, the “Total Cell Count” value [1, 7] was 130 and the “Population Apoptotic (%)” value [1, 8] was 45%. For the same molecule, the “Population Fragmented Nuclei (%)” value [1, 8] was 3%, the “Population Healthy Nuclei (%)” value [1, 8] was 85% and the “Population Hoechst High Intensity Objects (%)” value [1, 8] was 3%. For the same molecule, the “Population Membrane Permeable-Phenotype (%)” value [1, 8] was 28%, the “Population Mitochondria Different-Phenotype (%)” value [1, 8] was 9% and the “Population Mitotic Cells (%)” value [1, 8] was 54%. The “Population Normal (%)” value [1, 8] was 96%, the “Population Pyknosed Nuclei (%)” value [1, 8] was 10% and the “Population Tubulin-Different-Phenotype (%)” value [1, 8] was 17%. For the same molecule, the “Total Cell Count” value [1, 8] was 210, the “Population Apoptotic (%)” value [1, 9] was 42% and the “Population Fragmented Nuclei (%)” value [1, 9] was 9%. The “Population Healthy Nuclei (%)” value [1, 9] was 77%, the “Population Hoechst High Intensity Objects (%)” value [1, 9] was 5% and the “Population Membrane Permeable-Phenotype (%)” value [1, 9] was 32%. For the same molecule, the “Population Mitochondria Different-Phenotype (%)” value [1, 9] was 15%, the “Population Mitotic Cells (%)” value [1, 9] was 57% and the “Population Normal (%)” value [1, 9] was 94%. The “Population Pyknosed Nuclei (%)” value [1, 9] was 13%, the “Population Tubulin-Different-Phenotype (%)” value [1, 9] was 15% and the “Total Cell Count” value [1, 9] was 148. The “Population Apoptotic (%)” value [1, 10] was 33%, the “Population Fragmented Nuclei (%)” value [1, 10] was 3% and the “Population Healthy Nuclei (%)” value [1, 10] was 93%. For the same molecule, the “Population Hoechst High Intensity Objects (%)” value [1, 10] was 11%, the “Population Membrane Permeable-Phenotype (%)” value [1, 10] was 2% and the “Population Mitochondria Different-Phenotype (%)” value [1, 10] was 19%. For the same molecule, the “Population Mitotic Cells (%)” value [1, 10] was 66%, the “Population Normal (%)” value [1, 10] was 88% and the “Population Pyknosed Nuclei (%)” value [1, 10] was 2%. For the same molecule, the “Population Tubulin-Different-Phenotype (%)” value [1, 10] was 94%, the “Total Cell Count” value [1, 10] was 244 and the “Population Apoptotic (%)” value [1, 11] was 40%. For the same molecule, the “Population Fragmented Nuclei (%)” value [1, 11] was 9%, the “Population Healthy Nuclei (%)” value [1, 11] was 82% and the “Population Hoechst High Intensity Objects (%)” value [1, 11] was 8%. The “Population Membrane Permeable-Phenotype (%)” value [1, 11] was 8%, the “Population Mitochondria Different-Phenotype (%)” value [1, 11] was 30% and the “Population Mitotic Cells (%)” value [1, 11] was 60%. For the same molecule, the “Population Normal (%)” value [1, 11] was 91%, the “Population Pyknosed Nuclei (%)” value [1, 11] was 7% and the “Population Tubulin-Different-Phenotype (%)” value [1, 11] was 21%. For the same molecule, the “Total Cell Count” value [1, 11] was 146, the “Growth Rate” value ([2]; 0 h, replicate number 1, timepoint 0 hours) was 0 and the “Growth Rate” value [2, 12] was 0. For the same molecule, the “Growth Rate” value [2, 13] was 1, the “Growth Rate” value ([2]; 12 h, replicate number 2, timepoint 12 hours) was 0 and the “Growth Rate” value [2, 14] was 0. The “Growth Rate” value [2, 15] was 0, the “Growth Rate” value [3, 12] was 0 and the “Growth Rate” value [3, 13] was 0. The “Growth Rate” value [3, 14] was 0 and the “Growth Rate” value [3, 15] was 0.
